Measured values of several laboratories.
Lines come from different studies, so protocols differ.
Target: Serine/threonine-protein kinase Nek7 (NEK7, Homo sapiens, UniProt Q8TDX7)

| SMILES | observed | mode | technique | tested at | endpoint | value |
| --- | --- | --- | --- | --- | --- | --- |
| Cn1cc(-c2cc(F)cc(N3CCn4c(cc5c4CCCC5)C3=O)c2CO)cc(Nc2ccc(N3CCN(C4COC4)CC3)cn2)c1=O | enzyme activity | inhibitor |  | 0.1 µM | inhibition | 10% |
| O=c1[nH]c2ccccc2n1C1CCN(Cc2ccc(-c3[nH]c4cc5ncnc5cc4nc3-c3ccccc3)cc2)CC1 | cell-free assay |  |  | 0.5 µM | remaining signal | 99.6% |
| COc1cc(Nc2ncc(F)c(Nc3ccc4c(n3)NC(=O)C(C)(C)O4)n2)cc(OC)c1OC | binding |  | competition with immobilised ligand | 10 µM | inhibition | 100% |
| Cn1cncc1[C@](O)(COc1ccc(C#N)cc1-c1ccc(OC(F)(F)F)cc1)c1ccc(C#N)cc1 | cell-free assay |  | competition with immobilised ligand | 1 µM | remaining binding | 46% |
| Cc1nn(C)cc1-c1nc2c(N3CCN(Cc4ccc(Cl)cc4)CC3)c(Cl)cnc2[nH]1 | binding |  | competition with immobilised ligand | 1 µM | remaining binding | 100% |
| Nc1ncc(-c2nc(N3CCOCC3)nc(N3CCOCC3)n2)c(C(F)F)n1 | binding |  | competition with immobilised ligand | 10 µM | remaining binding | 70% |
| COc1ncccc1-c1cnn2ccc(N3CCN(C(=O)OC(C)C)CC3)nc12 | binding |  | competition with immobilised ligand | 1 µM | remaining binding | 100% |
| N#CC1(c2ccccn2)CCN(Cc2cc(C(=O)O)c(=O)n3ccccc23)CC1 | cell-free assay |  | competition with immobilised ligand | 1 µM | remaining binding | 100% |
| Cn1cc(-c2cccc(N3CCc4c(sc5c4CC(C)(C)C5)C3=O)c2CO)cc(Nc2ccncn2)c1=O | enzyme activity | inhibitor |  | 1 µM | inhibition | 1% |
| CC(C)(C)c1cc(C=C(C#N)C#N)cc(Br)c1O | enzyme activity | inhibitor |  | 0.5 µM | remaining activity | 89.5% |
